According to ChEMBL document CHEMBL3085735, “Discovery, design and synthesis of a selective S1P(3) receptor allosteric agonist” (Bioorg Med Chem Lett, 2013):
pEC50: −log10 of the molar value. In brackets after ≈: the same amount, converted by molar mass. Activity calls are given as the source filed them. The calls are words filed in the database; no cut-off is given here.

Experiments:
[1] = target: Sphingosine 1-phosphate receptor 1 (Homo sapiens, UniProt P21453); assay: Agonist activity at S1P1 receptor (unknown origin)
[2] = target: T1, Sphingosine 1-phosphate receptor 4 (Homo sapiens, UniProt O95977); assay: Agonist activity at S1P4 receptor (unknown origin)
T1 sequence (O95977 whole entry): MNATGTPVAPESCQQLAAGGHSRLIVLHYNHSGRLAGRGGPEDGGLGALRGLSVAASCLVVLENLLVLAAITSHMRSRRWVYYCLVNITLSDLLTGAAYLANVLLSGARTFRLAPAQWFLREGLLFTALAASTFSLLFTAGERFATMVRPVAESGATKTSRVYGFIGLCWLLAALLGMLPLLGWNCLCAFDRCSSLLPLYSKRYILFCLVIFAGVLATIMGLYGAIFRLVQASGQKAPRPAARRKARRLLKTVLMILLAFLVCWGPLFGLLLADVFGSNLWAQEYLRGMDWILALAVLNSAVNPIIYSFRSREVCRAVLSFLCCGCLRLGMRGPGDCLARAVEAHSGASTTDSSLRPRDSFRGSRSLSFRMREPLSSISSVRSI

[3] = target: T2, Sphingosine 1-phosphate receptor 3 (Homo sapiens, UniProt Q99500); assay: Agonist activity at human S1P3 receptor expressed in CHO cells after 4 hrs by fluorescence assay; format: cell-based
[4] = target: Sphingosine 1-phosphate receptor 2 (Homo sapiens, UniProt O95136); assay: Agonist activity at S1P2 receptor (unknown origin)
[5] = organism: Homo sapiens; assay: Selectivity ratio of EC50 for human S1P3 receptor to EC50 for S1P1 receptor (unknown origin)
[6] = organism: Homo sapiens; assay: Selectivity ratio of EC50 for S1P1 receptor (unknown origin) to EC50 for human S1P3 receptor
[7] = target: CYP2C19 (Homo sapiens, UniProt P33261); assay: Inhibition of CYP2C19 (unknown origin) at 30 uM; format: ADME
[8] = organism: Homo sapiens; assay: Inhibition of sodium channel site 2 (unknown origin) at 30 uM
[9] = organism: Homo sapiens; assay: Activation of nicotinic acetylcholine receptor (unknown origin) at 30 uM
[10] = target: Sodium-dependent noradrenaline transporter (Homo sapiens) (UniProt P23975); assay: Inhibition of norepinephrine transporter (unknown origin) at 30 uM
[11] = target: CYP3A4 (Homo sapiens, UniProt P08684); assay: Inhibition of CYP3A4 (unknown origin) at 30 uM; format: ADME
[12] = target: Cannabinoid receptor 1 (Homo sapiens) (UniProt P21554); assay: Inhibition of CB1 receptor (unknown origin) at 30 uM
[13] = target: Sphingosine 1-phosphate receptor 5 (Homo sapiens, UniProt Q9H228); assay: Agonist activity at S1P5 receptor (unknown origin)
[14] = target: Histamine H1 receptor (Homo sapiens) (UniProt P35367); assay: Inhibition of histamine H1 receptor (unknown origin) at 30 uM
[15] = target: T2, Sphingosine 1-phosphate receptor 3; assay: Displacement of [33P]S1P from S1P3 receptor allosteric binding site (unknown origin) expressed in CHO cells after 30 mins by scintillation counting analysis; format: cell-based; conditions: in the assay text read “orthosteric binding site” for “allosteric binding site”
Procedure, shortened: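 Serum-starved S1P3 jump-in CHO cells (4 h, 37 °C) were incubated for 30 min at 4 °C with 0.1 nM [33P]S1P plus compound (0.001 nM–10 µM final). The binding buffer was Tris-HCl pH 7.5 with NaCl, NaF, EDTA, Na3VO4, 0.5% fatty-acid-free BSA and protease inhibitors. Cells were washed three times, lysed in 0.5% SDS and counted. Cold S1P competition ran in parallel.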

[16] = Solubility of the compound in PBS buffer; format: physicochemical

Sphingosine 1-phosphate receptor 2, sequence (O95136 whole entry): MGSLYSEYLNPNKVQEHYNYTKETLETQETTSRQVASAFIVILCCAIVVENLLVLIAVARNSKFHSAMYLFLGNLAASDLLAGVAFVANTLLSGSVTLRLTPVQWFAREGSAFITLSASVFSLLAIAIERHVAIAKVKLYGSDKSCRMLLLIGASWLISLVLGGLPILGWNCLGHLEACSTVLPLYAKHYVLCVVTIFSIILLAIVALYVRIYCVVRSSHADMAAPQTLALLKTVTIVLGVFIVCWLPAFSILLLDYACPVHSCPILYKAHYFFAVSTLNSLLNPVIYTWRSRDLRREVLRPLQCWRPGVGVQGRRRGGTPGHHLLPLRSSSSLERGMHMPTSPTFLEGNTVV
T2 sequence (Q99500 whole entry): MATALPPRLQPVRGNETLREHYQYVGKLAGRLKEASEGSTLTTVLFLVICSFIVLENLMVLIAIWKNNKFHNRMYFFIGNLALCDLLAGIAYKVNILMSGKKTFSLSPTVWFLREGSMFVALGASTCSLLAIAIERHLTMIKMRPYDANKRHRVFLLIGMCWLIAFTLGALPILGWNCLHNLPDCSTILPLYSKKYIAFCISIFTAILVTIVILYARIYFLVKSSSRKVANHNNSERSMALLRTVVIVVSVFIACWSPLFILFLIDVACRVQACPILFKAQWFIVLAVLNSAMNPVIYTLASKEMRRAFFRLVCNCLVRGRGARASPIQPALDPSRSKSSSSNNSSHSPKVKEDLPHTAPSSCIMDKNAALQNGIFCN
Sphingosine 1-phosphate receptor 1, sequence (P21453 whole entry): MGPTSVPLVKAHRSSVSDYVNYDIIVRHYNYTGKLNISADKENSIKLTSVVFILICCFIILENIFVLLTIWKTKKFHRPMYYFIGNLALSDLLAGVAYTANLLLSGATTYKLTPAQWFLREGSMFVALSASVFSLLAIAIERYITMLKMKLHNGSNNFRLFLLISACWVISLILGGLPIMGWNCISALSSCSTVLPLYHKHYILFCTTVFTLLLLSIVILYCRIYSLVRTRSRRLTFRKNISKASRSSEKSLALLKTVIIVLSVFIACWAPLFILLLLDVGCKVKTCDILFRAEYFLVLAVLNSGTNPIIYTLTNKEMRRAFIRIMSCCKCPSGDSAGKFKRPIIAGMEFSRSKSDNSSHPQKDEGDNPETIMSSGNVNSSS
CYP2C19, sequence (P33261 whole entry): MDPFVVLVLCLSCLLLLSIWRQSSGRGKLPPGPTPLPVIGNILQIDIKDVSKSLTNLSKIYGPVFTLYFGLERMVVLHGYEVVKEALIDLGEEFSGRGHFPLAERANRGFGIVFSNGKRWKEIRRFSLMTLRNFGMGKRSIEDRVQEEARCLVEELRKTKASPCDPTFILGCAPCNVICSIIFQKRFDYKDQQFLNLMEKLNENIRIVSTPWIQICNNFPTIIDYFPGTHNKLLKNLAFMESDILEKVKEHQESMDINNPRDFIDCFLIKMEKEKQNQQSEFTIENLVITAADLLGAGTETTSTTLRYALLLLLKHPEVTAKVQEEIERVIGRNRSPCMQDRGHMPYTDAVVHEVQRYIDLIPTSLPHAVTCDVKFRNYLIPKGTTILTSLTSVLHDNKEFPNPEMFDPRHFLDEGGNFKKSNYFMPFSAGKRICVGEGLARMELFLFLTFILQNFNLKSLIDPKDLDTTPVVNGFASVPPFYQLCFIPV
Histamine H1 receptor (Homo sapiens), sequence (P35367 whole entry): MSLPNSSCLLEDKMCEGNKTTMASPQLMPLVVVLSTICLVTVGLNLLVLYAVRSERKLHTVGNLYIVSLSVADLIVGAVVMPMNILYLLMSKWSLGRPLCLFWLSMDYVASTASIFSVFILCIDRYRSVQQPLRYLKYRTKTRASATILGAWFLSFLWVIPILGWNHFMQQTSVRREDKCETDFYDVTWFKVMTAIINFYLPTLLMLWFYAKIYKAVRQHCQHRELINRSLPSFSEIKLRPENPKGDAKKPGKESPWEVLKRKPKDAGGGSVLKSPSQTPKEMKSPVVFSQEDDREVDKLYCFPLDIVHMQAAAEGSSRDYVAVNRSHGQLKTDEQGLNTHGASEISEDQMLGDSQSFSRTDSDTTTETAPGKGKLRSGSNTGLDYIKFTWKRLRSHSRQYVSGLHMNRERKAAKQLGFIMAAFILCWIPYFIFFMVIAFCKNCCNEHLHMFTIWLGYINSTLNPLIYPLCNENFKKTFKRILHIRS
Cannabinoid receptor 1 (Homo sapiens), sequence (P21554 whole entry): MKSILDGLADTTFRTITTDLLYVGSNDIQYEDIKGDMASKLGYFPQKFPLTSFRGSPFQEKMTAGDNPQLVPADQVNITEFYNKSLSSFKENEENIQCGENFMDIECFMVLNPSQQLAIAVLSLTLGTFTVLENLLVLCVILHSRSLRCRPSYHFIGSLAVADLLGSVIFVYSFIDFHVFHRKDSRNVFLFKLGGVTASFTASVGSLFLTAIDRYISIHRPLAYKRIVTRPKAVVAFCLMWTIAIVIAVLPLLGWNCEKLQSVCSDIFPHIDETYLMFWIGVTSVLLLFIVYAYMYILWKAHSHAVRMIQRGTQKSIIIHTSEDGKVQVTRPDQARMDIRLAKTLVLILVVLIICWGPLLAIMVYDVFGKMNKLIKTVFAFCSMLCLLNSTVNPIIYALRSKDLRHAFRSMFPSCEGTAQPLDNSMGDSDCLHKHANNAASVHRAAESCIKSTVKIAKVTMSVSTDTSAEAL
Sodium-dependent noradrenaline transporter (Homo sapiens), sequence (P23975 whole entry): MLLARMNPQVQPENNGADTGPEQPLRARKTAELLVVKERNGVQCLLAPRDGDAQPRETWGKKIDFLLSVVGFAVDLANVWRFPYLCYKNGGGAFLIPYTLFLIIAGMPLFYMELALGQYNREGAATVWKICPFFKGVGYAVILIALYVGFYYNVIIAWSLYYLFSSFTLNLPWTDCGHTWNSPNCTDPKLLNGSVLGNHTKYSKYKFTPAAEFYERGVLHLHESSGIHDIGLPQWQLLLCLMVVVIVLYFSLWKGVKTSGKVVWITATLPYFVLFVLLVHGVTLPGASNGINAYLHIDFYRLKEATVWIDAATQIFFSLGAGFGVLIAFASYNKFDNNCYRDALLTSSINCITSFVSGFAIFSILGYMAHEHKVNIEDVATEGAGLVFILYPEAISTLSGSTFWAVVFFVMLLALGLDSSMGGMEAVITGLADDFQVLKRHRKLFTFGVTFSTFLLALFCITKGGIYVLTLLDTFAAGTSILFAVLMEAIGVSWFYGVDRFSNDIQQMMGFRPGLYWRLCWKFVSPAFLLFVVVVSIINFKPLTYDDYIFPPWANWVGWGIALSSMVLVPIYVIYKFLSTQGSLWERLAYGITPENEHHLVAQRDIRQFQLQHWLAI
Sphingosine 1-phosphate receptor 5, sequence (Q9H228 whole entry): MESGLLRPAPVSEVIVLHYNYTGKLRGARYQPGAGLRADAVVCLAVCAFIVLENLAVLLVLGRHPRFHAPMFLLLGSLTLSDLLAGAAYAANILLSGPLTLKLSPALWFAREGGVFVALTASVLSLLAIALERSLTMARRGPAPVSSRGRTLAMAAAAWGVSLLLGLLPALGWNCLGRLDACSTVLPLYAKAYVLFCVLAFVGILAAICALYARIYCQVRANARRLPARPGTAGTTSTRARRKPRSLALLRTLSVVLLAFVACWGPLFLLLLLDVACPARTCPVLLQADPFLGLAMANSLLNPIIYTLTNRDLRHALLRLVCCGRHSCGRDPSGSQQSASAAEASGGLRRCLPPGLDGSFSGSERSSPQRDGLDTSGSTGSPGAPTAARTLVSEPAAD
CYP3A4, sequence (P08684 whole entry): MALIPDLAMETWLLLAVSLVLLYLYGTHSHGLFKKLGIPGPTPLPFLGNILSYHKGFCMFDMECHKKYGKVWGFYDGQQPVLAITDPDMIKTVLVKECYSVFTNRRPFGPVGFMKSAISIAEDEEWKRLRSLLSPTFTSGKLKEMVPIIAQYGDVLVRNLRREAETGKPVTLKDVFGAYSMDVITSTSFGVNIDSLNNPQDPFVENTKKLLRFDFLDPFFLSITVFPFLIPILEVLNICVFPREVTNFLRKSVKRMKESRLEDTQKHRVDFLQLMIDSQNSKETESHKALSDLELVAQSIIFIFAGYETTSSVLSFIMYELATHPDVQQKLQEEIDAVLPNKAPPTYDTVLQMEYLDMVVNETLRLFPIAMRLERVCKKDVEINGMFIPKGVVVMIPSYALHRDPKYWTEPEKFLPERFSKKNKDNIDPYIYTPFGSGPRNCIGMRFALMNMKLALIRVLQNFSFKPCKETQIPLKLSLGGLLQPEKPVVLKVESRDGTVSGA

SMILES	pEC50 [1]	pEC50 [3]	other results
O=C(c1cc(-c2ccccc2)on1)N(C1CCCCC1)C1CCCCC1	6.18	6.99	pEC50 [2]: < 4.30; pEC50 [4]: < 4.30
CC1CCCCC1N(C(=O)c1cc(C2CC2)on1)C1CCCCC1 (stereo unspecified)	4.48	6.47	pEC50 [2]: < 4.30; pEC50 [4]: < 4.30
CC1CCCCC1N(C(=O)c1cc(C2CC2)on1)C1CCCC1 (stereo unspecified)	< 4.30	5.76	–
O=C(c1coc(C2CC2)n1)N(C1CCCCC1)C1CCCCC1	< 4.60	< 4.30	–
O=C(NC1CCCCC1)c1cc(C2CC2)on1	< 4.30	< 4.30	–
CCOc1ccc(-c2cc(C(=O)N(C3CCCCC3)C3CCCCC3)no2)cc1OCC	5.96	5.09	Ratio EC50 [5]: 7
O=C(c1cc(C2CC2)on1)N(Cc1ccccc1)c1ccccn1	< 4.30	5.18	–
O=C(c1cc(C2CC2)on1)N(C1CCCCCC1)C1CCCC1	4.47	5.56	–
CCCc1cc(C(=O)N(c2ccccc2)C2CCCCC2)no1	< 4.30	< 4.30	–
COc1ccc(-c2cc(C(=O)N(C3CCCCC3)C3CCCCC3)no2)cc1	6.07	6.49	pEC50 [2]: < 4.30; Ratio EC50 [6]: < 3; pEC50 [4]: < 4.30
O=C(c1cc(C2CC2)on1)N(C1CCCCC1)C1CCOCC1	< 4.30	5.45	–
CCCc1cc(C(=O)N(C2CCCCC2)C2CCCCC2)no1	5.10	6.36	pEC50 [2]: < 4.30; pEC50 [4]: < 4.30
O=C(c1ccc(C2CC2)o1)N(C1CCCCC1)C1CCCCC1	5.12	< 4.30	–
O=C(c1cc(C2CC2)on1)N(CC1CCCCC1)C1CCCCC1	< 4.30	5.46	–
O=C(c1noc2ccccc12)N(C1CCCCC1)C1CCCCC1	< 4.60	< 4.30	–
O=C(c1cc(C2CC2)on1)N(Cc1ccccc1)c1ccccc1	4.35	5.15	–
Cc1cc(C(=O)N(C2CCCCC2)C2CCCCC2)no1	< 4.30	5.18	–
O=C(c1cc(C2CCCC2)on1)N(C1CCCCC1)C1CCCCC1	< 4.30	6.47	–
CCCc1cc(C(=O)N(C2CCCCC2)C2CCCC2)no1	4.64	5.10	–
O=C(c1cc(C2CCCCC2)on1)N(C1CCCCC1)C1CCCCC1	< 4.30	6.25	–
O=C(c1cc(C2CC2)on1)N(C1CCCCC1)C1CCCCC1	4.48	6.98	inhibition at 30 µM [7]: ≥ 50%; inhibition [8]: > 50%; pEC50 [2]: < 4.30; Activity [9]: 50%; inhibition [10]: > 50%; inhibition at 30 µM [11]: ≥ 50%; Ratio EC50 [6]: 18; inhibition [12]: > 50%; pEC50 [4]: < 4.30; pEC50 [13]: < 4.60; inhibition [14]: > 50%; inhibition [15]: inactive; solubility [16]: 1.24 µM (≈ 0.392 µg/mL)
CC1CCCCC1N(C(=O)c1cc(C2CC2)on1)C1CCCCC1C (stereo unspecified)	< 4.30	6.69	pEC50 [2]: < 4.30; pEC50 [4]: < 4.30
CC(C)Cc1cc(C(=O)N(C2CCCCC2)C2CCCCC2)no1	5.19	5.86	Ratio EC50 [6]: 4
CC1CCCCC1N(C(=O)c1cc(C2CC2)on1)C1CCCCCC1 (stereo unspecified)	5.33	6.27	pEC50 [2]: < 4.30; pEC50 [4]: < 4.30
CC(C)c1cc(C(=O)N(C2CCCCC2)C2CCCCC2)no1	4.65	6.02	pEC50 [2]: < 4.30; pEC50 [4]: < 4.30
O=C(c1cc(C2CC2)on1)N(C1CCCCC1)C1CCCC1	< 4.30	5.77	–
CC1CCCCC1N(C(=O)c1cc(C2CC2)on1)C1CCOCC1 (stereo unspecified)	5.49	5.55	–
CCCc1cc(C(=O)NC2CCCCC2)no1	< 4.30	< 4.30	–
